In ChEMBL document CHEMBL4706641, “Novel Carboline Fungal Histone Deacetylase (HDAC) Inhibitors for Combinational Treatment of Azole-Resistant Candidiasis” (J Med Chem, 2021):
The source made the active and inactive calls. The calls are words filed in the database; no cut-off is given here.

Key:
Candida albicans [1] = experiment: Antifungal activity against Candida albicans 0304103 incubated for 48 hrs by microdilution assay; assay type: functional; details: Candida albicans, 0304103, read-out: MIC80
Outline: (§1)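 Checkerboard broth microdilution per CLSI M27-A3 (modified), clinical Candida isolates. Exponential cells in RPMI 1640 (MOPS-buffered) at 10³ cells/mL; fluconazole 0.25–64 μg/mL crossed with test compound 2–64 μg/mL (final). 48 h at 35 °C; OD630 read with background subtracted. MIC80 = 80% growth inhibition; FICI ≤0.5 synergy, >4 antagonism.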

Candida albicans [2] = experiment: Synergistic antifungal activity against Candida albicans 0304103 incubated for 48 hrs in presence of fluconazole by microdilution assay; assay type: functional; outline: as §1
[Candida] auris = Synergistic antifungal activity against Candida auris assessed as potentiation of ITC antifungal activity by measuring ITC incubated for 48 hrs in presence of fluconazole by checkerboard microdilution assay; assay type: functional, organism-based; details: Candidozyma auris
Candida tropicalis = experiment: Synergistic antifungal activity against Candida tropicalis assessed as potentiation of ITC antifungal activity by measuring ITC incubated for 48 hrs in presence of fluconazole by checkerboard microdilution assay; assay type: functional, organism-based
Nakaseomyces glabratus = experiment: Synergistic antifungal activity against Candida glabrata assessed as potentiation of VRC antifungal activity by measuring VRC incubated for 48 hrs in presence of fluconazole by checkerboard microdilution assay; assay type: functional, organism-based
Candida albicans [3] = experiment: Synergistic antifungal activity against Candida albicans 0304103 at 8 ug/ml incubated for 48 hrs in presence of 32 ug/ml fluconazole by microdilution assay; assay type: functional, organism-based; details: dose 8.0 µg/ml
Candida albicans [4] = experiment: Synergistic antifungal activity against Candida albicans 0304103 assessed as potentiation of fluconazole antifungal activity incubated for 48 hrs in presence of fluconazole by checkerboard microdilution assay; assay type: functional, organism-based; outline: as §1
Candida albicans [5] = experiment: Antifungal activity against Candida albicans 0304103 at 32 ug/ml incubated for 48 hrs by microdilution assay; assay type: functional, organism-based; details: dose 32.0 µg/ml
Candida albicans [6] = experiment: Synergistic fungicidal activity against Candida albicans 0304103 assessed as potentiation of fluconazole antifungal activity at 32 ug/ml incubated for 48 hrs in presence of 64 ug/ml fluconazole by checkerboard microdilution assay; assay type: functional, organism-based; details: dose 32.0 µg/ml
Candida albicans [7] = experiment: Antifungal activity against Candida albicans 9172 incubated for 48 hrs by microdilution assay; assay type: functional; outline: as §1
Candida albicans [8] = experiment: Synergistic antifungal activity against Candida albicans 9884 incubated for 48 hrs in presence of fluconazole by microdilution assay; assay type: functional; outline: as §1
Candida albicans [9] = experiment: Synergistic antifungal activity against Candida albicans 10061 incubated for 48 hrs in presence of fluconazole by microdilution assay; assay type: functional; outline: as §1
Candida albicans [10] = experiment: Synergistic antifungal activity against Candida albicans 4108 assessed as potentiation of fluconazole antifungal activity by measuring FICI incubated for 48 hrs in presence of fluconazole by checkerboard microdilution assay; assay type: functional
Pichia kudriavzevii = experiment: Synergistic antifungal activity against Candida krusei 10153 assessed as potentiation of fluconazole antifungal activity by measuring FICI incubated for 48 hrs in presence of fluconazole by checkerboard microdilution assay; assay type: functional
Outline: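 Checkerboard broth microdilution per CLSI M27-A3 (modified), clinical Candida isolates. 48 h at 35 °C; OD630 read with background subtracted. MIC80 = 80% growth inhibition; FICI ≤0.5 synergy, >4 antagonism.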

[11] = molecular target: Histone deacetylase (Homo sapiens) (UniProt Q13547+O15379+Q9UBN7+Q92769+Q9UQL6+Q8WUI4+Q9BY41+Q96DB2+P56524+Q9UKV0+Q969S8); experiment: Inhibition of HDAC in HUVEC using Boc-Lys(Ac)-AMC substrate incubated for 18 hrs by fluorescence based assay; assay type: protein assay
Outline: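 Human total HDAC in whole HUVEC cells: about 15000 cells/well, 24 h at 37 °C/5% CO₂ before compound; then Boc-Lys(Ac)-AMC 33 μM, 37 °C 6 h, trypsin/Nonidet P-40 stop 2 h, fluorescence Ex 360/Em 460 nm. Inhibition relative to control after blank subtraction; three independent experiments.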

[12] = Toxicity in HUVEC; assay type: cell-based; details: human, HUVEC cells
[13] = Toxicity in human L02 cells; assay type: cell-based
Candida albicans [14] = experiment: Up-regulation of CDR2 mRNA expression in Candida albicans 0304103 at 32 ug/ml incubated for 24 hrs by RT-PCR analysis; assay type: functional; details: dose 32.0 µg/ml
Outline: (§2)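 C. albicans 0304103 (initial 1 × 10⁶ cells/mL) treated with DMSO, fluconazole 32 μg/mL, compound 32 μg/mL, or both in YEPD medium, 35 °C for 24 h. Total RNA extracted, reverse transcribed, real-time PCR for 40 cycles; fold change by 2^−ΔΔCt with ACT1 as internal control.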

Candida albicans [15] = experiment: Down regulation of CDR2 mRNA expression in Candida albicans 0304103 at 32 ug/ml incubated for 24 hrs in presence of 32 ug/ml fluconazole by RT-PCR analysis; assay type: functional; details: dose 32.0 µg/ml; outline: as §2
Candida albicans [16] = experiment: Up-regulation of MDR1 mRNA expression in Candida albicans 0304103 at 32 ug/ml incubated for 24 hrs in presence of 32 ug/ml fluconazole by RT-PCR analysis; assay type: functional; details: dose 32.0 µg/ml
Outline: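 Cells from a 1 × 10⁶ cells/mL starting suspension were split into DMSO control, FLC 32 μg/mL, test compound 32 μg/mL and combination (32 + 32 μg/mL) groups, then incubated 24 h at 35 °C in YEPD. Total RNA was extracted and reverse-transcribed. Real-time PCR ran 40 cycles (95 °C 5 s, 60 °C 34 s). Fold change was calculated by 2^−ΔΔCt against ACT1.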

Candida albicans [17] = experiment: Induction of morphological changes in Candida albicans assessed as reduction in morphological conversion from yeast to hypha forms at 32 ug/ml incubated for 3 hrs in presence of 32 ug/ml fluconazole by inverse fluorescence microscopy; assay type: functional, organism-based; details: dose 32.0 µg/ml
Outline: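 Exponential C. albicans at 2 × 10⁶ cells/mL in Spider medium (hypha-inducing), drugs alone or combined, DMSO control; 3 h at 37 °C, then observed and photographed by inverted fluorescence microscopy. Three independent experiments.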

Candida albicans [18] = experiment: Inhibition of pre-formed biofilms in Candida albicans 0304103 at 64 ug/ml incubated for 24 hrs in presence of fluconazole by XTT reduction assay; assay type: functional; details: dose 64.0 µg/ml
Outline: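 Mature biofilms grown 24 h at 37 °C from C. albicans 0304103 (1.0 × 10⁶ CFU/mL in RPMI 1640), then treated with drugs alone or combined as in the formation assay; viability by XTT reduction at OD490. Three independent experiments; t-test versus control.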

Candida albicans [19] = experiment: Antifungal activity against Candida albicans 0304103 infected in ICR mouse model of candidiasis assessed as reduction in fungal invasion by measuring clusters of fungal infiltration in renal pelvis at 10 mg/kg, ip dosed 24 hrs post infection and measured after 5 days by H and E staining based microscopical analysis; assay type: functional, organism-based; details: time 5.0 day
Outline: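 Two ICR mice per group, infected and treated as in the kidney burden model (IV 5 × 10⁵ C. albicans 0304103; IP compound 10 mg/kg, fluconazole 1 mg/kg, or combination, 5 days). Kidneys fixed in 4% paraformaldehyde, paraffin-embedded, 4 μm sections, H&E stained, examined at 40× and 200×.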

## O=C(Cc1ccc(OCCCn2c3c(c4cccc(Cl)c42)CCNC3)cc1)NO
Candida albicans [1]
  MIC80: > 64 µg/mL
Candida albicans [2]
  MIC80: 2 µg/mL
[Candida] auris
  Activity: Active
Candida tropicalis
  Activity: Active
Nakaseomyces glabratus
  Activity: Active
Candida albicans [3]
  Activity: inactive
Candida albicans [4]
  Activity: Dose-dependent effect
Candida albicans [5]
  Activity: inactive
Candida albicans [6]
  Activity: Active
Candida albicans [7]
  MIC80: > 64 µg/mL
Candida albicans [8]
  MIC80: 2 µg/mL
Candida albicans [9]
  MIC80: 2 µg/mL
Candida albicans [10]
  fractional inhibitory concentration index (FICI): 0.035
Pichia kudriavzevii
  fractional inhibitory concentration index (FICI): 0.25
[11]
  inhibition: inactive
[12]
  IC50: 9.64 µM
[13]
  IC50: 11.5 µM
Candida albicans [14]
  Activity: Active
Candida albicans [15]
  Activity: Active
Candida albicans [16]
  fold change (FC): 8
Candida albicans [17]
  Activity: Active
Candida albicans [18]
  inhibition: Active
Candida albicans [19]
  Activity: inactive
